Measurements from ChEMBL document CHEMBL1145175, “Investigations on the effects of basic side chains on the hormonal profile of (4R,5S)/(4S,5R)-4,5-bis(4-hydroxyphenyl)-2-imidazolines” (J Med Chem, 2005).

Molecular target: T1, Estrogen receptor beta (Homo sapiens, UniProt Q92731)
Assay: Inhibition of estrogen receptor beta in […] at 10 uM
Format: cell-based
Settings: not given
Summary of the method: (§1)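 Antagonist mode used U-2 OS cells transiently co-transfected with pSG5-ERβ FL and (ERE)2luc+ in charcoal-stripped medium. Compounds at 10^-5 to 10^-13 M were co-incubated with E2 at 3.0 × 10^-10 M for 21 h. Luciferase luminescence was normalised to crystal-violet cell mass, in triplicate, and reported as % inhibition of the E2 signal.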

T1 sequence (Q92731 whole entry): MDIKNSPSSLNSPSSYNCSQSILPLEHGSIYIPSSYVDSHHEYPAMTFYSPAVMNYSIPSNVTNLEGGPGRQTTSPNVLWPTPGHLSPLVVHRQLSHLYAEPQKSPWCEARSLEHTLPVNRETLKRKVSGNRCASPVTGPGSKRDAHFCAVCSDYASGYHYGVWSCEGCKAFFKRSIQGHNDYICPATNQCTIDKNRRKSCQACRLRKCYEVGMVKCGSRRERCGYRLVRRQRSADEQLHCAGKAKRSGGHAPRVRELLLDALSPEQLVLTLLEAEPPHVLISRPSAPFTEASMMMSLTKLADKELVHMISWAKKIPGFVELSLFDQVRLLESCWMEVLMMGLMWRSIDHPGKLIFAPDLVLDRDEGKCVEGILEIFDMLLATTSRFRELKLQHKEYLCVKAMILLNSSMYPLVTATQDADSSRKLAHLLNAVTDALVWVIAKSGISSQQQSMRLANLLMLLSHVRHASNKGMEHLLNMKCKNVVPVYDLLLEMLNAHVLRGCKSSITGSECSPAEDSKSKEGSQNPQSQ

SMILES | IC50
CCC1=N[C@H](c2ccc(OCCN3CCCCC3)cc2Cl)[C@H](c2ccc(O)cc2Cl)N1 | 6 µM

Molecular target: T2, Estrogen receptor (Homo sapiens, UniProt P03372)
T2 sequence (P03372 whole entry): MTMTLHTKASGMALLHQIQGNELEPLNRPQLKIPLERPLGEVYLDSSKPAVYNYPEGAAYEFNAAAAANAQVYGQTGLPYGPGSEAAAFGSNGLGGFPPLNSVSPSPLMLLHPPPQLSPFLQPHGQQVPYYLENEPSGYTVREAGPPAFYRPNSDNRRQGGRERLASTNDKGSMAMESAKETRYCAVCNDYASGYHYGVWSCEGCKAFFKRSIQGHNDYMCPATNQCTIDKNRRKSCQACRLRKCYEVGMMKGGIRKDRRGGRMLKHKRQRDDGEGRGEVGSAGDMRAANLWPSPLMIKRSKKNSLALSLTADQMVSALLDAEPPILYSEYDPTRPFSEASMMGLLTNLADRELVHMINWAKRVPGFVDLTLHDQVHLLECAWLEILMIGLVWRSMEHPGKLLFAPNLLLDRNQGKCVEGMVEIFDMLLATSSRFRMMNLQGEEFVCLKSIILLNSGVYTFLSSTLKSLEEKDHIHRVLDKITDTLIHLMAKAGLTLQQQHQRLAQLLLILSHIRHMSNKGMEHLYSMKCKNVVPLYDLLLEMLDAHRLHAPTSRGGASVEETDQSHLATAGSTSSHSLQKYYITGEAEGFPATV
Assay: Effective concentration against estrogen receptor alpha of MCF-7-2a cells
Settings: not given

SMILES | EC50
Oc1cc(Cl)c([C@@H]2N=CN[C@@H]2c2ccc(OCCN3CCCCC3)cc2Cl)c(Cl)c1 | 0.085 µM
CN(C)CCOc1ccc([C@H]2N=CN[C@H]2c2ccc(O)cc2)cc1 | 3.47 µM
Oc1ccc([C@@H]2N=CN[C@@H]2c2ccc(OCCN3CCCCC3)cc2Cl)c(Cl)c1 | 1.7 µM
Oc1ccc([C@@H]2N=CN[C@@H]2c2ccc(OCCN3CCCC3)cc2Cl)c(Cl)c1 | 1.82 µM
CN(C)CCOc1ccc([C@H]2NC=N[C@H]2c2ccc(O)cc2Cl)c(Cl)c1 | 1.5 µM

Molecular target: T1, Estrogen receptor beta
Assay: Inhibition of estrogen receptor beta at 10 uM
Settings: not given

SMILES | IC50
CCC1=N[C@H](c2ccc(OCCN3CCCCC3)cc2)[C@H](c2ccc(O)cc2)N1 | 9 µM

Molecular target: T2, Estrogen receptor
Assay: Inhibition of estrogen receptor alpha in MCF-7-2a cells at 10 uM
Format: cell-based
Settings: not given

SMILES | IC50
CCC1=N[C@H](c2ccc(OCCN3CCCCC3)cc2)[C@H](c2ccc(O)cc2)N1 | 0.038 µM

Molecular target: T1, Estrogen receptor beta
Assay: Effective concentration against estrogen receptor beta of […]
Settings: not given
Summary of the method: (§2)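 U-2 OS cells grown in charcoal-treated FCS medium were transiently co-transfected with pSG5-ERβ FL (0.05 µg) and (ERE)2luc+ reporter (5 µg) using Fugene6, then pooled and reseeded. Compounds were added at 10^-5 to 10^-10 M in 0.1% DMSO for 21 h. Luciferase RLU was normalised to crystal-violet cell mass, in triplicate, and expressed as % of the E2 plateau.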

SMILES | EC50
CCC1=N[C@H](c2ccc(OCCN3CCCCC3)cc2)[C@H](c2ccc(O)cc2)N1 | 0.5 µM
Oc1cc(Cl)c([C@@H]2N=CN[C@@H]2c2ccc(OCCN3CCCCC3)cc2Cl)c(Cl)c1 | 0.4 µM
Oc1ccc([C@@H]2N=CN[C@@H]2c2ccc(OCCN3CCCCC3)cc2Cl)c(Cl)c1 | 0.6 µM
Oc1ccc([C@@H]2N=CN[C@@H]2c2ccc(OCCN3CCCC3)cc2Cl)c(Cl)c1 | 0.47 µM
CN(C)CCOc1ccc([C@H]2NC=N[C@H]2c2ccc(O)cc2Cl)c(Cl)c1 | 3.55 µM
CCC1=N[C@H](c2ccc(OCCN3CCCCC3)cc2Cl)[C@H](c2ccc(O)cc2Cl)N1 | 2.8 µM

Molecular target: T1, Estrogen receptor beta
Assay: Percent activation of estrogen receptor beta in luciferase assay at 10 uM
Settings: not given
Summary of the method: as §2

SMILES | Activation
CCC1=N[C@H](c2ccc(OCCN3CCCCC3)cc2)[C@H](c2ccc(O)cc2)N1 | 95%
Oc1ccc([C@@H]2N=CN[C@@H]2c2ccc(OCCN3CCCCC3)cc2)cc1 | 26%
Oc1cc(Cl)c([C@@H]2N=CN[C@@H]2c2ccc(OCCN3CCCCC3)cc2Cl)c(Cl)c1 | 103%
CN(C)CCOc1ccc([C@H]2N=CN[C@H]2c2ccc(O)cc2)cc1 | 36%
Oc1ccc([C@@H]2N=CN[C@@H]2c2ccc(OCCN3CCCCC3)cc2Cl)c(Cl)c1 | 60%
Oc1ccc([C@@H]2N=CN[C@@H]2c2ccc(OCCN3CCCC3)cc2Cl)c(Cl)c1 | 105%
CN(C)CCOc1ccc([C@H]2N=CN[C@H]2c2ccc(O)cc2Cl)c(Cl)c1 | 75%
CCC1=N[C@H](c2ccc(OCCN3CCCCC3)cc2Cl)[C@H](c2ccc(O)cc2Cl)N1 | 92%

Molecular target: T1, Estrogen receptor beta
Assay: Percent inhibition of 0.30 nM estradiol activity on estrogen receptor beta in MCF-7-2a cells at 10 uM
Format: cell-based
Settings: in the assay text read “U-2 OS cells” for “MCF-7-2a cells”
Summary of the method: as §1

SMILES | inhibition
Oc1ccc([C@@H]2N=CN[C@@H]2c2ccc(OCCN3CCCCC3)cc2)cc1 | 12%
Oc1cc(Cl)c([C@@H]2N=CN[C@@H]2c2ccc(OCCN3CCCCC3)cc2Cl)c(Cl)c1 | 0%
CN(C)CCOc1ccc([C@H]2N=CN[C@H]2c2ccc(O)cc2)cc1 | 0%
Oc1ccc([C@@H]2N=CN[C@@H]2c2ccc(OCCN3CCCCC3)cc2Cl)c(Cl)c1 | 0%
Oc1ccc([C@@H]2N=CN[C@@H]2c2ccc(OCCN3CCCC3)cc2Cl)c(Cl)c1 | 30%
CN(C)CCOc1ccc([C@H]2N=CN[C@H]2c2ccc(O)cc2Cl)c(Cl)c1 | 4%

Molecular target: T1, Estrogen receptor beta
Assay: Percent inhibition of 0.30 nM estradiol activity on estrogen receptor beta in U-2 OS cells at 10 uM
Settings: not given

SMILES | inhibition
CCC1=N[C@H](c2ccc(OCCN3CCCCC3)cc2)[C@H](c2ccc(O)cc2)N1 | 57%
CCC1=N[C@H](c2ccc(OCCN3CCCCC3)cc2Cl)[C@H](c2ccc(O)cc2Cl)N1 | 75%
